The source made the active and inactive calls.
Experiments:
P388 = assay: Cytotoxicity against mouse P388 cells assessed as reduction in cell viability at 0.78 to 100 uM after 4 days by MTT assay; type: functional, cell-based
How it was run: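 P388 cells kept in RPMI 1640 with 10% FBS and penicillin/streptomycin, 37 °C, 5% CO2. Compounds added from DMSO or methanol solutions to 1 × 10^5 cells/mL suspension at final 100 to 0.78 μM (twofold series); 4 days exposure. MTT (1 mg/mL) added 4 h, pellet dissolved in DMSO, absorbance read at 570 nm.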

Candida albicans = assay: Antimicrobial activity against Candida albicans at 1.25 to 10 ug/disc after 1 to 2 days by disc diffusion method; type: functional, organism-based
How it was run: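 Candida albicans precultured in LB broth; 1 mL broth seeded directly into 20 mL agar of 4.0% glucose, 1.0% peptone, pH 5.7. 6 mm paper disks at 10, 5, 2.5, 1.25 μg/disk; plates held at 37 °C for 1 to 2 days and scored for inhibition rings.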

Saccharomyces cerevisiae = assay: Antimicrobial activity against Saccharomyces cerevisiae at 1.25 to 10 ug/disc after 1 to 2 days by disc diffusion method; type: functional, organism-based
How it was run: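 Saccharomyces cerevisiae precultured in LB broth; 1 mL added to 20 mL agar (5.0% glucose, 0.5% peptone, 0.2% yeast extract, 0.4% K2HPO4, 0.2% KH2PO4, 0.02% MgSO4·7H2O, pH 5.6). Disks (6 mm) at 10, 5, 2.5, 1.25 μg/disk; 37 °C, 1 to 2 days; inhibition rings checked.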

Bacillus subtilis = assay: Antimicrobial activity against Bacillus subtilis at 1.25 to 10 ug/disc after 1 to 2 days by disc diffusion method; type: functional, organism-based
How it was run: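 Bacillus subtilis precultured in LB broth; 1 mL broth added directly to 20 mL LB agar. Paper disks (6 mm) loaded at 10, 5, 2.5 and 1.25 μg/disk placed on plates; incubation at 37 °C for 1 to 2 days; read-out was presence of inhibition rings around disks.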

Measured: Activity

CC1=C\[C@H]2[C@@H]3[C@@H](O)[C@H](O)[C@H](O)C(=O)[C@@H]3C=C[C@@H]2/C(C)=C/C=C/C=C/[C@@H](C)CNC(=O)CC(=O)\C=C\1
inactive: all assays above

CC1=C\C=C\[C@H]2[C@H](O)[C@@H](C)CN2C(=O)CC(=O)/C=C/C(C)=C/C=C/C[C@H](O)[C@H](O)C(=O)/C=C\C=C\1
inactive: all assays above

CC1=C\C=C\[C@H]2[C@H](O)[C@@H](C)CN2C(=O)CC(=O)/C=C/C(C)=C/C=C/[C@@H](O)[C@H](O)[C@H](O)C(=O)/C=C\C=C\1
inactive: all assays above

Source: ChEMBL document CHEMBL3763145, “Niizalactams A-C, Multicyclic Macrolactams Isolated from Combined Culture of Streptomyces with Mycolic Acid-Containing Bacterium” (J Nat Prod, 2015)
